# CAL PDZ FP-1: blocks peptide binding to human CAL PDZ domain. Q9HD26. inhibition, % at 20 µM. purified CAL PDZ, TMR-peptide fluorescence polarization, 1 h. 0.02% of 330,000 active;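 active = highest replicate inhibition of at least 40%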;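 also: plate controls were DMSO neutral control wells for no effect and unlabeled competitor peptide control wells for full effect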
#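 material = purified tagged CAL PDZ domain construct (CerCALP) | compound dosing = 20 µM, one dose | times = 1 h at RT | measured by = fluorescence polarization from S- and P-plane intensities, G-factor corrected | read-out = inhibition from polarization loss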
# cardiac RTF act: increases calcium sensitivity of human cardiac regulated thin filaments. P19429+P45379. IANBD-labeled TnC RTF fluorescence at EC20 calcium; 0% EC20 calcium, 100% full calcium. activation, % at 7.2 µM. 0.24% of 340,000 active;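 active = activation above the mean over all tested compounds plus 3 SD, cut at about 30% in these data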;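 also: rise in fluorescence read as greater calcium sensitivity of cardiac thin filaments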
# Keap1-Nrf2 PPI: inhibitors of human Keap1-Nrf2 protein-protein interaction | Keap1 Kelch-Nrf2 peptide fluorescence polarization, 1536-well | inhibition, % at 9.4 µM | 0.15% of 340,000 active; in the data active = inhibition above about 12%;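 also: human Keap1 Kelch domain with fluorescein labeled Nrf2 9mer peptide probe; 0% = neutral control wells and 100% = peptide positive control; higher means more block of Keap1 binding to Nrf2 peptide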
# Target sequence (Q14145 whole entry, looked up, the tested form may be a part): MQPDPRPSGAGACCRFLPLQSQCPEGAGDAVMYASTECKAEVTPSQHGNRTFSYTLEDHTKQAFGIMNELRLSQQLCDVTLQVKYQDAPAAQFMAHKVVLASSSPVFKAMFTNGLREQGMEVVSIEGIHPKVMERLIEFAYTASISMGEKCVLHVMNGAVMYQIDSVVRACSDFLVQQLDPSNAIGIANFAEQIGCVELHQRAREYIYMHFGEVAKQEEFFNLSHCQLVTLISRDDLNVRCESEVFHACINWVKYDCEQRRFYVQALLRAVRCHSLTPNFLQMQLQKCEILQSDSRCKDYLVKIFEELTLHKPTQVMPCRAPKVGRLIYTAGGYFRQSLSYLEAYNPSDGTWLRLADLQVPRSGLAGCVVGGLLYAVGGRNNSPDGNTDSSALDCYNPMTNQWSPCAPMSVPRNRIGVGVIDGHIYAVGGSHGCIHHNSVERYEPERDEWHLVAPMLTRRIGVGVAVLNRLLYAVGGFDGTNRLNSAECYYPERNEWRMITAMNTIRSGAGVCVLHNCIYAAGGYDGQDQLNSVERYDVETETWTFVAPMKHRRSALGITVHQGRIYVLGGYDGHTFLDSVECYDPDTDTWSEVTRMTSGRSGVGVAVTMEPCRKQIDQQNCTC
# CAL PDZ FP-2: blocks peptide binding to the human CAL PDZ domain; inhibition, % at 24.9 µM; purified CAL PDZ, TMR-peptide fluorescence polarization, 1 h; AID 602252; 0.92% of 300,000 active; Q9HD26;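 active = mean inhibition of at least 30% with at least half of replicates also reaching 30%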;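 also: 0% = DMSO neutral control and 100% = excess unlabeled competitor peptide PRC23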
# LANA DNA inh: blocks KSHV LANA C-terminal domain binding to DNA; MBP-C-LANA/FAM-LBS DNA binding, fluorescence polarization; inhibition, % at 9 µM; 0.078% of 340,000 active; AID 504423;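 active = highest replicate inhibition at or above 60% at 9 µM, even if other replicates fall short; inactive = all replicates below 60% inhibition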;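 also: 0% = neutral control wells and 100% = 4 µM acridine orange control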
# RTF Ca sens inh: cardiac RTF calcium desensitization. IANBD-labeled cardiac RTF, Ca2+ fluorescence. inhibition, % at 7.15 µM. 0.12% of 340,000 active. AID 493244;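 active = inhibition above the mean inhibition of all tested compounds plus 3 SD, cut at about 17% in these data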;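 also: assay run at fixed EC70 calcium of 1.6 mM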
# Active calls of the source: *; i = inactive; . = not tested or not shown; + = active, no number. Shown are actives, neighbours in structure and some others; about 1.3% of the full set was active somewhere.
SMILES,CAL PDZ FP-1,cardiac RTF act,Keap1-Nrf2 PPI,CAL PDZ FP-2,LANA DNA inh,RTF Ca sens inh
COc1cccc(/C=N/NC(=O)c2c(C)nc3ccc(Cl)cn23)c1O,0,3,-1,62*,4,-4
COc1ccc(C(=O)NCC(=O)NCc2ccncc2)cc1,-3,-7,1,124*,0,4
CCOC(=O)C1CCCN(C(=O)c2ccc3c(=O)n(Cc4ccccc4OC)c(=S)[nH]c3c2)C1 (centres undefined),-1,-1,-7,32*,1,3
O=C(CCN1C(=O)[C@@H]2Cc3ccccc3CN2C1=O)Nc1cccc(F)c1,-2,-3,0,-2,1,-2
COc1ccc(S(=O)(=O)N2CCN(c3nc(-c4cccnc4)nc4ccccc34)CC2)cc1,-1,2,-7,1,0,-2
Cc1ccc(S(=O)(=O)CCC(=O)OCc2cc(C)ccc2C)cc1,-3,-6,-3,-4,-2,-8
OCCn1c(SCCOc2ccccc2F)nc2ccccc21,-2,2,5,-3,0,-9
Cc1cnc(C(=O)OC(C)C(=O)c2c(C)[nH]c3ccccc23)cn1 (centres undefined),-3,5,0,-4,1,-14
Cc1ccc(S(=O)(=O)/N=C2/NC(=O)/C(=C/c3ccc(Br)o3)S2)cc1,-2,6,-3,1,1,11
CCOc1cccc(C2C(C(=O)c3ccc(C)o3)=C(O)C(=O)N2Cc2ccncc2)c1 (centres undefined),-2,9,-1,-2,0,-8
Cc1nn(C(C)(C)C)c(OC(=O)c2ccco2)c1Sc1ccccc1,.,2,3,141*,-1,-8
COc1ccc(OCc2nnc(SCC(=O)Nc3ccccc3C#N)o2)cc1,0,-5,-4,54*,0,-16
O=C1[C@H]2[C@@H](c3ccc(Cl)cc3)N3C(=O)N(c4cccc(Cl)c4)C(=O)[C@@]3(Cc3ccccc3)[C@H]2C(=O)N1C1CCCCC1,0,2,-1,-3,3,7
O=C1NC(=O)C(CSc2ccccc2)(c2ccccc2)N1 (centres undefined),0,-2,-9,42*,1,5
CCOC(=O)c1c(/N=C/C2C(=O)CC(C)(C)CC2=O)sc2c1CCCC2,-1,-1,3,79*,0,-2
CN(C)CCCNC(=O)C[C@H]1C[C@H](C(=O)N2CCCCC2)[C@@]2(C)c3[nH]c4cc(CCC(=O)N(C)C)ccc4c3CCN2C1=O,1,-7,-1,-3,-1,-5
O=C(NCCc1ccccc1)C1CCN(C2CCN(Cc3ccco3)CC2)CC1,12,6,-2,30*,0,-6
COc1ccc(CNC(=O)C(C#N)c2nc3ccccc3nc2N2CCCC2)cc1 (centres undefined),-1,51*,5,-1,18,-405
COC(=O)c1ccccc1S(=O)(=O)N1CCC(C(=O)OCc2ccc([N+](=O)[O-])cc2)CC1,0,-4,2,.,2,-4
COCCn1c(SCC(=O)NCc2ccc3c(c2)OCO3)nnc1C(C)C,-3,-10,0,3,-3,-5
Cn1cc(/C=C2\SC(=S)N(NC(=O)c3cccc(Cl)c3)C2=O)c2ccccc21,1,45*,2,-3,0,-34
COc1ccc(C(=O)Nc2cc(OC)c(Cl)cc2OC)cc1,-1,6,-3,37*,-2,5
Cc1cc(/C=N/NC(N)=S)c(O)c(/C=N/NC(N)=S)c1,0,166*,0,-1,32,-266
CC(Cl)C(=O)N1c2ccccc2CCc2ccccc21 (centres undefined),0,0,-5,-4,3,-2
CN1CCN(c2nc3c(c(=O)[nH]c(=O)n3C)n2Cc2cccc(Br)c2)CC1,-1,0,-2,-2,-1,-6
SMILES,CAL PDZ FP-1,cardiac RTF act,Keap1-Nrf2 PPI,CAL PDZ FP-2,LANA DNA inh,RTF Ca sens inh
CCC(NC(=O)Cc1c(C)c2c(cc(C)c3c(C)c(C)oc32)oc1=O)C(=O)O (centres undefined),-5,-4,-5,-9,-1,-6
COc1cc(F)c(C2=CC(=O)C[C@H](c3ccc(Cl)cc3)C2)cc1F,0,-4,-1,2,0,4
O=C(COC(=O)/C=C/c1cccc(Cl)c1)Nc1ccc(N2CCOCC2)cc1,-1,0,-1,-3,2,-8
COc1ccc(-c2nn(CCC#N)cc2C=C(C#N)C#N)cc1,-2,1,-1,62*,-1,2
O=c1oc2cc(O)ccc2cc1-c1nc2c(s1)CCc1ccccc1-2,-2,897*,-2,-3,16,i
CCCCc1nc2cc(C(=O)N3CCCCC3C(=O)OC)ccc2o1 (centres undefined),-3,-2,-1,-4,2,3
Cc1ccc(C(=O)c2oc3ccc(Cl)cc3c2NC(=O)CN2CCN(C)CC2)cc1,-4,0,0,-1,0,-1
CC(=O)NC(=S)Nc1cc(C(=O)O)ccc1Cl,-1,2,0,116*,0,0
O=C(CC1(O)C(=O)Nc2ccccc21)c1ccc2c(c1)OCO2 (centres undefined),-3,-1,-6,-1,0,-2
COC(=O)Cc1ccc(OC(=O)CCS(=O)(=O)c2ccc(Cl)cc2)cc1,-2,2,0,-5,-1,-14
COc1cc(/C=C/C(=O)CC(=O)/C=C/c2ccc(O)c(OC)c2)ccc1O,-4,57*,-45,-3,-9,-63
Cc1nnc(N2CCOCC2)c2nn(-c3cccc(Cl)c3)c(C)c12,0,33*,1,-1,2,-38
Cn1c(=O)n(C)c2cc(NC(=O)c3ccccc3NS(C)(=O)=O)ccc21,-1,2,3,80*,2,-6
Cc1ccc(CNc2ccc3c(c2)OCO3)cc1,-1,39*,5,.,9,-61
CCn1cc(CN2CCCC(C(=O)Nc3cccc(-c4cc5ccccc5[nH]4)c3)C2)cn1 (centres undefined),2,-2,2,51*,4,-3
COc1ccc(NC(=O)C2CCCN(S(=O)(=O)c3cccs3)C2)cc1OC (centres undefined),0,11,-3,-1,2,-6
C/C(=C\C=C(C#N)C#N)c1cc(C#N)c(N)o1,-5,149*,-127,-12,-30,-195

# Compound activity (PubChem)
